In ChEMBL document CHEMBL4007460, “17β-Hydroxywithanolides as Sensitizers of Renal Carcinoma Cells to Tumor Necrosis Factor-α Related Apoptosis Inducing Ligand (TRAIL) Mediated Apoptosis: Structure-Activity Relationships” (J Med Chem, 2017):
Active and inactive are the calls of the source. No cut-off for these calls is given here.

Experiments:
ACHN [1] = test: Sensitization of TRAIL-induced apoptosis in human ACHN cells assessed as reduction in cell viability preincubated for 2 hrs followed by addition of TRAIL measured after 18 hrs by MTS assay; type: functional, cell-based
Outline: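 ACHN cells were seeded at 5000/well and rested overnight at 37 °C, in RPMI with 5% FCS, glutamine, NEAA, pyruvate, HEPES and 2-mercaptoethanol. Compound pretreatment ran 2 h, then TRAIL was added to 50 ng/mL for 18 h at 37 °C. Viability was read by MTS (2 h, A490). IC50 values (cell number reduced 50%) came from dose-response curves; triplicates, at least 3 independent experiments, ± SD.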

CAKI-1 = test: Sensitization of TRAIL-induced apoptosis in human Caki1 cells assessed as reduction in cell viability at 125 to 500 nM preincubated for 2 hrs followed by addition of TRAIL measured after 18 hrs by MTS assay; type: functional, cell-based
Outline: (§1)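 Caki-1, SN12C or UO-31 renal cells seeded 5000/well, grown overnight at 37 °C, pretreated with compound across a concentration range for 2 h, then TRAIL 50 ng/mL added for 18 h more at 37 °C. Medium: RPMI, 5% FCS with supplements. Viable cells by MTS (2 h, A490); growth inhibition = (media − treatment)/media ×100. Triplicate, ≥3 experiments.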

SN12C = test: Sensitization of TRAIL-induced apoptosis in human SN12C cells assessed as reduction in cell viability at 125 to 500 nM preincubated for 2 hrs followed by addition of TRAIL measured after 18 hrs by MTS assay; type: functional, cell-based; outline: as §1
UO-31 = test: Sensitization of TRAIL-induced apoptosis in human UO31 cells assessed as reduction in cell viability at 125 to 500 nM preincubated for 2 hrs followed by addition of TRAIL measured after 18 hrs by MTS assay; type: functional, cell-based; outline: as §1
ACHN [2] = test: Reduction cFLIP level in human ACHN cells at 500 nM after 18 hrs by Western blot analysis; type: functional, cell-based
Outline: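 ACHN cells (RPMI, 5% FBS) plated 1.5×10^6/well, grown overnight at 37 °C, then exposed to compound at 500 nM for 18 h. Lysed in RIPA with protease/phosphatase inhibitors and zVAD-FMK; 20 μg protein per lane immunoblotted with anti-FLIP (7F10); GAPDH as loading control.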

ACHN [3] = test: Sensitization of TRAIL-induced apoptosis in human ACHN cells assessed as increase in caspase8 activation at 125 to 1000 nM preincubated for overnight followed by addition of TRAIL for 90 mins measured after 18 hrs by Western blot analysis; type: functional, cell-based
Outline: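 ACHN cells plated 1.5×10^6/well, grown overnight, treated overnight (18 h) with compound at 125–1000 nM, then TRAIL for 90 min before RIPA lysis (with zVAD-FMK). 20 μg protein immunoblotted for pro- and cleaved caspase-8 and caspase-3; GAPDH loading control. TRAIL given as 200 ng/mL in methods, 50 ng/mL in legend.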

ACHN [4] = test: Sensitization of TRAIL-induced apoptosis in human ACHN cells assessed as increase in caspase8 activation at 125 to 1000 nM preincubated for overnight followed by addition of TRAIL for 90 mins measured after 6 hrs by Western blot analysis; type: functional, cell-based
ACHN [5] = test: Cytotoxicity in human ACHN cells assessed as viable cells at 1250 to 5000 nM after 48 hrs by MTS assay; type: cell-based; conditions: 5 µM
ACHN [6] = test: Induction of CHOP expression in human ACHN cells at 2.5 to 5 uM measured after 24 hrs by Western blotting method; type: functional, cell-based
ACHN [7] = test: Induction of BIP expression in human ACHN cells at 2.5 to 5 uM measured after 24 hrs by Western blotting method; type: functional, cell-based
ACHN [8] = test: Induction of HSP70 expression in human ACHN cells at 2.5 to 5 uM measured after 24 hrs by Western blotting method; type: functional, cell-based
ACHN [9] = test: Cytotoxicity in human ACHN cells assessed as reduce cell number after 48 hrs by MTS assay; type: cell-based
Outline: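 ACHN cells exposed to compound for 48 h at 37 °C; viable cell number by MTS read-out. Triplicate determinations; IC50 (concentration reducing cell number by 50%) from 3 independent experiments, ± SD.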

[10] = Glutathione reactivity in DMSO assessed as formation of MIchael adduct with GSH at pH 7.4 after 24 hrs in presence of NAC by HPLC method
Outline: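 Withanolide (2.12 μM in DMSO, 0.5 mL) mixed with equal volume of 4.24 μM GSH or NAC solution at pH 7.4, 37 °C. Aliquots taken at 0, 0.5, 2, 4, 8, 24 h, stored −80 °C; unreacted withanolide quantified by C18 HPLC (H2O with 40 mM NH4OAc–MeOH gradient, UV 230 nm) using peak area.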

ACHN [11] = test: Induction of DR5 expression in human ACHN cells by Western blotting method; type: functional, cell-based
ACHN [12] = test: Reduction cFLIP level in human ACHN cells at 125 to 1000 nM after 16 hrs by Western blot analysis; type: functional, cell-based
ACHN [13] = test: Reduction cFLIP level in human ACHN cells at 125 to 1000 nM after 18 hrs by Western blot analysis

Compound | IC50 (ACHN [1]) [nM] | Activity (CAKI-1) | Activity (SN12C) | Activity (UO-31) | Activity (ACHN [2]) | Activity (ACHN [3]) | Activity (ACHN [4]) | Activity (ACHN [5]) | Activity (ACHN [6]) | Activity (ACHN [7]) | Activity (ACHN [8]) | Activity (ACHN [9]) | Activity [10] | Activity (ACHN [11]) | Activity (ACHN [12]) | Activity (ACHN [13])
CC(=O)OC[C@]12CC[C@H]3[C@@H](C[C@H]4O[C@]45CC=CC(=O)[C@]35C)[C@]1(O)CC[C@@]2(O)[C@@](C)(O)[C@H]1CC(C)=C(C)C(=O)O1 | 164 | Active | Active | Active | Active | Active | Active | Non-Toxic | inactive | inactive | inactive | Toxic | Active | inactive | – | –
CC1=C(C)C(=O)O[C@@H]([C@](C)(O)[C@]2(O)CC[C@@]3(O)[C@@H]4C[C@H]5O[C@]56CC=CC(=O)[C@]6(C)[C@H]4CC[C@]23C)C1 [WITHANOLIDE E] | 489 | Active | Active | Active | Active | Active | – | Non-Toxic | inactive | inactive | inactive | Toxic | Active | inactive | – | –
CC(=O)OCC1=C(C)C[C@H]([C@@H](C)[C@H]2CC[C@H]3[C@@H]4C[C@H]5O[C@]56[C@H](OC(C)=O)C=CC(=O)[C@]6(C)[C@H]4CC[C@]23C)OC1=O | – | – | – | – | – | – | – | – | Active | Active | Active | – | – | – | inactive | –
CC1=C(C)C(=O)O[C@@H]([C@](C)(O)[C@]2(O)CC[C@@]3(O)[C@@H]4C[C@H]5O[C@]56[C@H](O)C=CC(=O)[C@]6(C)[C@H]4CC[C@]23C)C1 | 67 | Active | Active | Active | Active | Active | – | Non-Toxic | – | – | – | Toxic | Active | inactive | – | –
CC1=C(CO)C(=O)O[C@@H]([C@@H](C)[C@H]2CC[C@H]3[C@@H]4C[C@H]5O[C@]56[C@@H](O)C=CC(=O)[C@]6(C)[C@H]4CC[C@]23C)C1 [WITHAFERIN A] | > 2000 | inactive | inactive | inactive | – | inactive | – | Toxic | Active | Active | Active | – | Active | inactive | – | inactive
